Source: ChEMBL document CHEMBL1811814, “Synthesis and evaluation of indole, pyrazole, chromone and pyrimidine based conjugates for tumor growth inhibitory activities--development of highly efficacious cytotoxic agents” (Eur J Med Chem, 2010)

Assays:
Type in all cases: functional
HCC 2998 = experiment: Growth inhibition of human HCC2998 cells
HCT-116 [1] = experiment: Growth inhibition of human HCT116 cells
HCT-15 = experiment: Growth inhibition of human HCT15 cells
SF-268 = experiment: Growth inhibition of human SF268 cells
U-251 [2] = experiment: Growth inhibition of human U251 cells
LOX IMVI = experiment: Growth inhibition of human LOXIMVI cells
Malme-3M [3] = experiment: Growth inhibition of human MALME-3M cells
MDA-MB-435 = experiment: Growth inhibition of human MDA-MB-435 cells
SK-MEL-5 = experiment: Growth inhibition of human SK-MEL-5 cells
UACC-62 [4] = experiment: Growth inhibition of human UACC62 cells
OVCAR-3 [5] = experiment: Growth inhibition of human OVCAR3 cells
OVCAR-5 [6] = experiment: Growth inhibition of human OVCAR5 cells
NCI/ADR-RES = experiment: Growth inhibition of human NCI/ADR-RES cells
SK-OV-3 [7] = experiment: Growth inhibition of human SKOV3 cells
786-0 = experiment: Growth inhibition of human 786-0 cells
SN12C = experiment: Growth inhibition of human SN12C cells
TK-10 [8] = experiment: Growth inhibition of human TK10 cells
[9] = Growth inhibition of human Hs 578T cells
MOLT-4 = experiment: Growth inhibition of human MOLT4 cells assessed tumor cell growth at 10^-5 M; design: scale not given: the % may be the effect or the level left
Method in brief: (§1)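 NCI 60-human-tumor-cell-line panel screen. Each compound was tested at a single concentration of 10^-5 M, and percent growth of tumor cells was recorded for each cell line. Growth inhibition was expressed from these percent-growth values.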

[10] = Growth inhibition of human […] cells assessed tumor cell growth at 10^-5 M; design: scale not given: the % may be the effect or the level left; method in brief: as §1
NCI-H322M = experiment: Growth inhibition of human NCI-H322M cells assessed tumor cell growth at 10^-5 M; design: scale not given: the % may be the effect or the level left; method in brief: as §1
HCT-116 [11] = experiment: Growth inhibition of human HCT116 cells assessed tumor cell growth at 10^-5 M; design: scale not given: the % may be the effect or the level left; method in brief: as §1
HT-29 = experiment: Growth inhibition of human HT-29 cells assessed tumor cell growth at 10^-5 M; design: scale not given: the % may be the effect or the level left; method in brief: as §1
KM12 = experiment: Growth inhibition of human KM12 cells assessed tumor cell growth at 10^-5 M; design: scale not given: the % may be the effect or the level left; method in brief: as §1
SW-620 = experiment: Growth inhibition of human SW620 cells assessed tumor cell growth at 10^-5 M; design: scale not given: the % may be the effect or the level left
Method in brief: (§2)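 Single-dose screen at 10^-5 M across the 60 human tumor cell line panel, run to NCI standards. The value is the percent growth of each cell line in the presence of compound. Compounds active at this dose moved on to five-concentration testing (10^-4 to 10^-8 M).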

SF-295 = experiment: Growth inhibition of human SF295 cells assessed tumor cell growth at 10^-5 M; design: scale not given: the % may be the effect or the level left; method in brief: as §1
SNB-19 = experiment: Growth inhibition of human SNB19 cells assessed tumor cell growth at 10^-5 M; design: scale not given: the % may be the effect or the level left; method in brief: as §2
U-251 [12] = experiment: Growth inhibition of human U251 cells assessed tumor cell growth at 10^-5 M; design: scale not given: the % may be the effect or the level left; method in brief: as §2
Malme-3M [13] = experiment: Growth inhibition of human MALME-3M cells assessed tumor cell growth at 10^-5 M; design: scale not given: the % may be the effect or the level left; method in brief: as §1
M14 = experiment: Growth inhibition of human M14 cells assessed tumor cell growth at 10^-5 M; design: scale not given: the % may be the effect or the level left; method in brief: as §1
UACC-62 [14] = experiment: Growth inhibition of human UACC62 cells assessed tumor cell growth at 10^-5 M; design: scale not given: the % may be the effect or the level left; method in brief: as §2
OVCAR-3 [15] = experiment: Growth inhibition of human OVCAR3 cells assessed tumor cell growth at 10^-5 M; design: scale not given: the % may be the effect or the level left; method in brief: as §1
OVCAR-4 = experiment: Growth inhibition of human OVCAR4 cells assessed tumor cell growth at 10^-5 M; design: scale not given: the % may be the effect or the level left; method in brief: as §1
OVCAR-5 [16] = experiment: Growth inhibition of human OVCAR5 cells assessed tumor cell growth at 10^-5 M; design: scale not given: the % may be the effect or the level left; method in brief: as §1
SK-OV-3 [17] = experiment: Growth inhibition of human SKOV3 cells assessed tumor cell growth at 10^-5 M; design: scale not given: the % may be the effect or the level left; method in brief: as §1
A498 = experiment: Growth inhibition of human A498 cells assessed tumor cell growth at 10^-5 M; design: scale not given: the % may be the effect or the level left; method in brief: as §1
TK-10 [18] = experiment: Growth inhibition of human TK10 cells assessed tumor cell growth at 10^-5 M; design: scale not given: the % may be the effect or the level left; method in brief: as §2
PC-3 = experiment: Growth inhibition of human PC3 cells assessed tumor cell growth at 10^-5 M; design: scale not given: the % may be the effect or the level left; method in brief: as §1
DU-145 = experiment: Growth inhibition of human DU145 cells assessed tumor cell growth at 10^-5 M; design: scale not given: the % may be the effect or the level left; method in brief: as §1
MCF7 = experiment: Growth inhibition of human MCF7 cells assessed tumor cell growth at 10^-5 M; design: scale not given: the % may be the effect or the level left; method in brief: as §1
MDA-MB-231 = experiment: Growth inhibition of human MDA-MB-231 cells assessed tumor cell growth at 10^-5 M; design: scale not given: the % may be the effect or the level left; method in brief: as §1
BT-549 = experiment: Growth inhibition of human BT549 cells assessed tumor cell growth at 10^-5 M; design: scale not given: the % may be the effect or the level left; method in brief: as §1
HL-60(TB) = experiment: Growth inhibition of human HL-60(TB) cells
K562 = experiment: Growth inhibition of human K562 cells
SR = experiment: Growth inhibition of human SR cells
A549 = experiment: Growth inhibition of human A549 cells
HOP-62 = experiment: Growth inhibition of human HOP62 cells
HOP-92 = experiment: Growth inhibition of human HOP92 cells
NCI-H23 = experiment: Growth inhibition of human NCI-H23 cells
NCI-H522 = experiment: Growth inhibition of human NCI-H522 cells
[19] = read-out: LC50 (the source's name)

Molecule `O=C1Nc2ccccc2/C1=C/c1cn(C(=O)c2c(Cl)cccc2Cl)c2ccccc12` has a GI50 (HCC 2998) of 6 µM, a CC50 (HCC 2998; [19]) of 52.4 µM and a GI50 (HCT-116 [1]) of 1.6 µM. The CC50 (HCT-116 [1]; [19]) was 6.9 µM, the GI50 (HCT-15) was 3.4 µM and the CC50 (HCT-15; [19]) was > 100 µM. It also gave a GI50 (SF-268) of 2.4 µM, a CC50 (SF-268; [19]) of 57.5 µM and a GI50 (U-251 [2]) of 3.4 µM. For the same molecule, the CC50 (U-251 [2]; [19]) was 54.9 µM, the GI50 (LOX IMVI) was 1.6 µM and the CC50 (LOX IMVI; [19]) was 6.6 µM. For the same molecule, the GI50 (Malme-3M [3]) was 2.6 µM, the CC50 (Malme-3M [3]; [19]) was 58.8 µM and the GI50 (MDA-MB-435) was 2.2 µM. It also gave a CC50 (MDA-MB-435; [19]) of 51.2 µM, a GI50 (SK-MEL-5) of 7.6 µM and a CC50 (SK-MEL-5; [19]) of 45.7 µM. The GI50 (UACC-62 [4]) was 4.9 µM, the CC50 (UACC-62 [4]; [19]) was 61.6 µM and the GI50 (OVCAR-3 [5]) was 1.6 µM. For the same molecule, the CC50 (OVCAR-3 [5]; [19]) was 8.1 µM, the GI50 (OVCAR-5 [6]) was 8.9 µM and the CC50 (OVCAR-5 [6]; [19]) was > 100 µM. The GI50 (NCI/ADR-RES) was 3.4 µM, the CC50 (NCI/ADR-RES; [19]) was > 100 µM and the GI50 (SK-OV-3 [7]) was 8.3 µM. The CC50 (SK-OV-3 [7]; [19]) was > 100 µM, the GI50 (786-0) was 3.3 µM and the CC50 (786-0; [19]) was 91.2 µM. It also gave a GI50 (SN12C) of 3.9 µM, a CC50 (SN12C; [19]) of 70.7 µM and a GI50 (TK-10 [8]) of 10.4 µM. For the same molecule, the CC50 (TK-10 [8]; [19]) was > 100 µM, the GI50 [9] was 2.2 µM and the CC50 [9, 19] was > 100 µM. For the same molecule, the Activity (MOLT-4) was 43.9%, the Activity [10] was 51.8% and the Activity (NCI-H322M) was 90.3%. The Activity (HCT-116 [11]) was 26%, the Activity (HT-29) was 69.6% and the Activity (KM12) was 54.7%. The Activity (SW-620) was 45.4%, the Activity (SF-295) was 44.5% and the Activity (SNB-19) was 68.6%. The Activity (U-251 [12]) was 35.8%, the Activity (Malme-3M [13]) was 116.7% and the Activity (M14) was 66.2%. For the same molecule, the Activity (UACC-62 [14]) was 36.7%, the Activity (OVCAR-3 [15]) was 43% and the Activity (OVCAR-4) was 50.3%. The Activity (OVCAR-5 [16]) was 84.9%, the Activity (SK-OV-3 [17]) was 71.8% and the Activity (A498) was 52.5%. The Activity (TK-10 [18]) was 90.7%, the Activity (PC-3) was 41.7% and the Activity (DU-145) was 59.2%. For the same molecule, the Activity (MCF7) was 22.9%, the Activity (MDA-MB-231) was 55% and the Activity (BT-549) was 51.7%. The GI50 (HL-60(TB)) was 2.4 µM, the CC50 (HL-60(TB); [19]) was > 100 µM and the GI50 (K562) was 3.1 µM. For the same molecule, the CC50 (K562; [19]) was > 100 µM, the GI50 (SR) was 2.2 µM and the CC50 (SR; [19]) was > 100 µM. For the same molecule, the GI50 (A549) was 3.2 µM, the CC50 (A549; [19]) was > 100 µM and the GI50 (HOP-62) was 12.8 µM. The CC50 (HOP-62; [19]) was > 100 µM, the GI50 (HOP-92) was 1.5 µM and the CC50 (HOP-92; [19]) was > 100 µM. The GI50 (NCI-H23) was 4.1 µM, the LC50 (concentration killing 50% of cells) (NCI-H23) was 50.1 µM and the GI50 (NCI-H522) was 4.2 µM. For the same molecule, the LC50 (concentration killing 50% of cells) (NCI-H522) was 54.9 µM.
